The record followed here is ChEMBL document CHEMBL3763088, “Design, synthesis, and biological evaluation of water-soluble amino acid prodrug conjugates derived from combretastatin, dihydronaphthalene, and benzosuberene-based parent vascular disrupting agents” (Bioorg Med Chem, 2016).

Data set [1] has as its target T1, Tubulin (Bos taurus) (UniProt Q6B856+Q862L2+Q862F3). The data set can be described thus: Displacement of [3H]colchicine from bovine brain tubulin at 1 uM after 10 mins by scintillation counting analysis. The method in brief:
(§1)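 1.0 μM tubulin with 5.0 μM [3H]colchicine and inhibitor at 1.0 or 5.0 μM. Buffer: 5% DMSO, 1.0 M monosodium glutamate pH 6.6, 0.5 mg/mL BSA, 0.1 M glucose-1-phosphate, 1.0 mM MgCl2, 1.0 mM GTP. Incubated 10 min at 37 °C, stopped with ice-cold water, collected on DEAE-cellulose filters and scintillation counted. Corrected for filter binding without tubulin; % inhibition against no-inhibitor controls.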
In general terms: Displacement assays read how much labelled ligand stays bound in the presence of the test substance.

For data set [2], the target named is T1, Tubulin (Bos taurus). The data set can be described thus: Displacement of [3H]colchicine from bovine brain tubulin at 5 uM after 10 mins by scintillation counting analysis. An outline of the steps: as §1
The next data set concerns HUVEC. Kind of data set: Antivascular activity in HUVEC cells assessed as disruption of capillary-like network of tubules formation at 0.1 uM by matrigel assay. In kind it is functional, cell-based. To be noted: Homo sapiens. The method in brief:
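HUVECs (124,000 per well in M200 with growth factors) plated on Matrigel (9.5 mg/mL) that had been set for 60 min at 37 °C. Cells incubated 16 h at 37 °C to form tubule networks. Then treated at 0.01, 0.1 or 1.0 μM and photographed, 9 fields/well with 40x objective.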

A short description of data set [3]: Cytotoxicity against human SKOV3 cells assessed as growth inhibition after 48 hrs by SRB assay. In kind it is functional, SK-OV-3. The method in brief:
(§2)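 Cells kept at 37 °C, 5% CO2, up to passage 15. Plated at 7500 cells/well in DMEM with 5% FBS and 1% gentamycin, grown 24 h, then given 10-fold serial dilutions for 48 h. Fixed with 10% TCA (final), SRB-stained, read at 540 nm, normalized at 630 nm. GI50 is the concentration halving net protein staining versus controls, taken from optical density data.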

In another data set the test system is NCI-H460. The data set can be described thus: Cytotoxicity against human NCI-H460 cells assessed as growth inhibition after 48 hrs by SRB assay. The class given is functional. An outline of the steps: as §2
Background: The SRB assay estimates cell density from bound dye.

The nature of data set [4]: Cytotoxicity against human DU145 cells assessed as growth inhibition after 48 hrs by SRB assay. In kind it is functional, DU-145. The method in brief: as §2
Data set [5] addresses T2, Leucine aminopeptidase (Sus scrofa, UniProt Q29571).
T2 sequence (Q29571 whole entry): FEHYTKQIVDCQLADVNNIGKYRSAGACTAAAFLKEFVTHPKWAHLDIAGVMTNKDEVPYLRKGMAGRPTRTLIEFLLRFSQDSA
Kind of data set: Prodrug conversion assessed as porcine leucine aminopeptidase-mediated compound cleavage by HPLC analysis. In kind it is ADME. The note with it: pig. The method in brief: (§3)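 Porcine kidney microsomal LAP; units defined with 24 mM L-leucine p-nitroanilide in 50 mM sodium phosphate pH 7.2 at 37 °C. Enzyme preincubated in the same buffer at 37 °C, then substrate added. Aliquots were quenched with acetonitrile on ice, centrifuged and run on C18 HPLC (acetonitrile/water, 0.05% TFA, 1.0 mL/min, 22 °C, diode-array UV). Cleavage % from the parent/prodrug peak-area ratio; amounts from calibration curves.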

In data set [6] the test system is MDA-MB-231. Kind of data set: Induction of tumor-specific vascular damage in luciferase expressing human MDA-MB-231 cells xenografted in SCID mouse assessed as reduction in light emission at 80 mg/kg at 2 hrs post dose by bioluminescence imaging assay relative to control. The class given is functional. To be noted: MDA-MB-231, 2 h.
Data set [7] concerns MDA-MB-231. The data set can be described thus: Induction of tumor-specific vascular damage in luciferase expressing human MDA-MB-231 cells xenografted in SCID mouse assessed as reduction in light emission at 80 mg/kg at 4 hrs post dose by bioluminescence imaging assay (reference value: 22%). In kind it is functional. To be noted: MDA-MB-231, 4 h. A general note: Xenograft models place foreign cells or tissue in a host animal.

Data set [8] concerns MDA-MB-231. Kind of data set: Induction of tumor-specific vascular damage in luciferase expressing human MDA-MB-231 cells xenografted in SCID mouse assessed as reduction in light emission at 80 mg/kg at 24 hrs post dose by bioluminescence imaging assay (reference value: 24%). The class given is functional. To be noted: MDA-MB-231, 24 h.
A further data set has as its target Tubulin (Bos taurus, UniProt Q6B856+Q862L2+Q862F3). The data set can be described thus: Inhibition of bovine brain tubulin polymerization preincubated for 15 mins by spectrophotometric analysis. An outline of the steps: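 Purified bovine brain tubulin, 1.0 mg/mL (10 μM), in 0.8 M monosodium glutamate pH 6.6 with 4% DMSO and varied compound. Temperature jumped from 0 to 30 °C; turbidity at 350 nm followed for 20 min.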

In data set [9] the target is T2, Leucine aminopeptidase. The data set can be described thus: Activity at porcine leucine aminopeptidase by HPLC analysis. The note with it: pig. In kind it is ADME. An outline of the steps: as §3
For data set [10], the target named is T2, Leucine aminopeptidase. The data set can be described thus: Prodrug conversion assessed as porcine leucine aminopeptidase-mediated compound cleavage after 24 hrs using 3.6 units of enzyme by HPLC analysis. In kind it is ADME. The note with it: pig. An outline of the steps:
as §3

The nature of data set [11]: Retention time of the compound by HPLC analysis. In kind it is physicochemical. The method in brief: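 Reversed-phase C18 HPLC (4.6 × 150 mm, 5 μm) at 25 °C with diode-array detection at 190–400 nm. Acetonitrile against water or 0.1% TFA/water. Gradient 10% to 100% acetonitrile over 40 min, or in method C 10% acetonitrile for 5 min then to 100% over 5–25 min, at 1.0 mL/min.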

Values joined by “and” are separate entries in the source; they are usually repeats but may differ in a detail not shown here. Equal entries are not always repeated. Active and inactive are the calls of the source. The rule behind the calls is not given here. Some results are limits rather than exact numbers.

Turning to `COc1ccc(/C=C\c2cc(OC)c(OC)c(OC)c2)c(N)c1N`, the inhibition on Tubulin (Bos taurus) [1] is 55% and 46%; on Tubulin (Bos taurus) [2], 87% and 86%. For the same compound, the result in the data set on HUVEC was Active.

Take `COc1ccc(/C=C/c2cc(OC)c(OC)c(OC)c2)c(NC(=O)[C@H](N)CO)c1.Cl`: the GI50 in data set [3] (Homo sapiens, SK-OV-3, 48 h) is 2.29 µM; in the data set on NCI-H460 (Homo sapiens, NCI-H460, 48 h), 2.24 µM; in data set [4] (Homo sapiens, DU-145, 48 h), 4.55 µM. Further, the Drug metabolism on Leucine aminopeptidase [5] came to 90%.

Consider `COc1ccc(/C=C\c2cc(OC)c(OC)c(OC)c2)c(N)c1N.Cl`, for which the GI50 in data set [3] amounted to 0.0228 µM; in the data set with NCI-H460 it was 0.124 µM; in data set [4] it was 0.205 µM. In addition, the inhibition in vivo at 80 mg/kg with MDA-MB-231 [6] was 95%; in the data set on MDA-MB-231 [7], 94%; with MDA-MB-231 [8], 79%. The IC50 against Tubulin is 2.3 µM.

With `COc1ccc2c(c1NC(=O)[C@@H](N)CO)CCC=C2c1cc(OC)c(OC)c(OC)c1`, the GI50 in data set [3] (Homo sapiens, SK-OV-3, 48 h) was determined as 13.7 µM; in the data set on NCI-H460 (Homo sapiens, NCI-H460, 48 h), 31.1 µM; in data set [4] (Homo sapiens, DU-145, 48 h) it was 40.6 µM.

Turning to `COc1ccc(/C=C\c2cc(OC)c(OC)c(OC)c2)c(NC(=O)[C@@H](N)CO)c1`, the GI50 in data set [3] (Homo sapiens, SK-OV-3, 48 h) is 0.0395 µM; in the data set with NCI-H460 (Homo sapiens, NCI-H460, 48 h) it was 0.0333 µM; in [4] (Homo sapiens, DU-145, 48 h), 0.0347 µM.

In the case of `COc1ccc2c(c1NC(=O)CN)CCC=C2c1cc(OC)c(OC)c(OC)c1`, the GI50 stood at 0.0138 µM in [3]; 0.0365 µM in the data set with NCI-H460 (Homo sapiens, NCI-H460, 48 h); 0.0501 µM in data set [4] (Homo sapiens, DU-145, 48 h).

With `COc1ccc2c(c1NC(=O)CN)CCCC=C2c1cc(OC)c(OC)c(OC)c1.Cl`, the GI50 in [3] was determined as 0.203 µM; in the data set on NCI-H460, 0.567 µM; in data set [4], 0.773 µM. On Leucine aminopeptidase [9], the Activity was 0.12 µM/min. In addition, the Drug metabolism on Leucine aminopeptidase [5] is recorded as 100%.

Regarding `COc1ccc2c(c1NC(=O)[C@@H](N)CO)CCC=C2c1cc(OC)c(OC)c(OC)c1.Cl`, the GI50 amounted to 11.6 µM in [3], 18.6 µM in the data set with NCI-H460 and 26 µM in data set [4]. Moreover, the Drug metabolism on Leucine aminopeptidase [10] and on Leucine aminopeptidase [5] was below 10% in each case.

`COc1ccc(/C=C\c2cc(OC)c(OC)c(OC)c2)c(N)c1` [listing 1 of 2 here]: the inhibition at Tubulin (Bos taurus) [1] was 55%; on Tubulin (Bos taurus) [2], 88% and 75%.

With `COc1ccc(/C=C\c2cc(OC)c(OC)c(OC)c2)c(N)c1` [listing 2 of 2 here], the GI50 in data set [3] was 0.0266 µM; with NCI-H460 (Homo sapiens, NCI-H460, 48 h), 0.0401 µM; in data set [4] (Homo sapiens, DU-145, 48 h) it was 0.0331 µM. The same compound returned a Retention_time in data set [11] of 31.29 min. Also, the concentration for half-maximal inhibition (IC50) against Tubulin amounted to 1.1 µM.

For the compound `COc1ccc(/C=C\c2cc(OC)c(OC)c(OC)c2)cc1N`, the GI50 stood at 0.00445 µM in data set [3] (Homo sapiens, SK-OV-3, 48 h); 0.00449 µM in the data set on NCI-H460 (Homo sapiens, NCI-H460, 48 h); 0.0033 µM in [4] (Homo sapiens, DU-145, 48 h).

With `COc1ccc(/C=C\c2cc(OC)c(OC)c(OC)c2)c(NC(=O)CN)c1.Cl`, the values for the GI50 (in [3]; in the data set with NCI-H460; in data set [4]) were 0.0485 µM, 0.0292 µM and 0.0447 µM, respectively. The compound also displayed an Activity on Leucine aminopeptidase [9] of 180 µM/min. Besides, the Drug metabolism at Leucine aminopeptidase [5] amounted to 100%.

For the compound `COc1ccc2c(c1NC(=O)[C@@H](N)CO)CCCC=C2c1cc(OC)c(OC)c(OC)c1`, the GI50 in data set [3] (Homo sapiens, SK-OV-3, 48 h) was 44.9 µM; in the data set with NCI-H460 (Homo sapiens, NCI-H460, 48 h), 45.9 µM; in data set [4] (Homo sapiens, DU-145, 48 h), above 81.3 µM.

The inhibition is the drop in the measured response relative to a control, in per cent. A higher inhibition goes with a strong effect. The term GI50 denotes the concentration at which growth is held to half of that of the control. As a reminder, the inhibition in vivo is the percentage by which the read-out fell short of the control. As a reminder, the IC50 is the concentration that inhibits the measured activity by half. A high value points to weaker potency.
